Published values pooled from the literature.
Target: Mitogen-activated protein kinase kinase kinase 7 (MAP3K7, Homo sapiens, UniProt O43318)

Structure (SMILES) | read-out | mode | method | concentration | quantity | result
CCN(CC)CCNC(=O)c1c(C)[nH]c(/C=C2\C(=O)Nc3ccc(F)cc32)c1C | enzyme activity | inhibitor | – | 10 µM | inhibition | 92%
COc1cc2ncnc(Nc3ccc(F)c(Cl)c3)c2cc1OCCCN1CCOCC1 | cell-free assay | – | – | 0.5 µM | remaining signal | 91.3%
FC(F)c1nc2ccccc2n1-c1nc(N2CCOCC2)nc(N2CCOCC2)n1 | enzyme activity | inhibitor | – | 10 µM | remaining activity | 97%
CN(c1ccnc(CNc2nc(Nc3ccc4c(c3)CC(=O)N4)ncc2C(F)(F)F)n1)S(C)(=O)=O | cell-free assay | – | competition with immobilised ligand | 1 µM | remaining binding | 48%
FC(F)(F)Oc1cccc(-c2cnc3ccc(-c4ccncc4)nn23)c1 | enzyme activity | inhibitor | radiometric | 1 µM | activity vs control | 58%
Cc1cc(C)c(-n2ccn3nc(-c4cccnc4)cc23)cc1NC(=O)c1cc(C#N)cc(S(F)(F)(F)(F)F)c1 | cell-free assay | – | competition with immobilised ligand | 0.1 µM | remaining binding | 66.2%
Cc1cc(NC(=O)c2cccc3cc(-c4cccc5[nH]nc(N)c45)ccc23)ccc1F | enzyme activity | inhibitor | – | 0.1 µM | activity vs control | 100%
C=CC(=O)Nc1cc(Nc2nccc(Nc3cc(Cl)c(F)cc3C(C)(C)O)n2)c(OC)cc1N1CC[C@@H](N(C)C)C1 | enzyme activity | inhibitor | – | 1 µM | inhibition | 21%
Nc1ncnc2occ(-c3ccc(NC(=O)Nc4cc(C(F)(F)F)ccc4F)cc3)c12 | cell-free assay | inhibitor | – | 20 µM | remaining signal | 3.7%
Oc1cccc(-c2nc(N3CCOCC3)c3oc4ncccc4c3n2)c1 | enzyme activity | inhibitor | – | 10 µM | remaining activity | 79%
Cc1ccc(C(=O)NCc2ccsc2)cc1C#Cc1cn(C(C)C)c2ncnc(N)c12 | enzyme activity | inhibitor | – | 1 µM | activity vs control | 112%
CS(=O)(=O)N1CCCC(NC(=O)[C@H](CCC2CCCCC2)NC(=O)c2ccc(CNc3ncnc4c3nnn4-c3ccccc3)cc2)C1 (stereo partly drawn) | cell-free assay | – | competition with immobilised ligand | 0.1 µM | remaining binding | 100%
O=C(Nc1cnn(-c2csc(C(=O)NC3COC3)c2)c1)Nc1ccccc1Cl | enzyme activity | inhibitor | – | 5 µM | remaining activity | 98%
CCCOc1ccc([C@H]2[C@H](C(=O)O)[C@@H](c3ccc4c(c3)OCO4)CN2CC(=O)Nc2c(CC)cccc2CC)cc1 | cell-free assay | – | competition with immobilised ligand | 1 µM | remaining binding | 100%
COc1cc(/C=C/C(=O)CC(=O)/C=C/c2ccc(O)c(OC)c2)ccc1O | enzyme activity | inhibitor | – | 1 µM | activity vs control | 102%
CNC(=O)c1cc(Oc2ccc(NC(=O)Nc3ccc(Cl)c(C(F)(F)F)c3)cc2)ccn1 | cell-free assay | – | – | 0.5 µM | remaining signal | 101%
O=c1nc(-c2ccccn2)sc2ccccc12 | binding | – | competition with immobilised ligand | 1 µM | remaining binding | 78%
Cc1sc(C(=O)NC2COC2)cc1-n1cc(NC(=O)Nc2c(F)cccc2Cl)cn1 | enzyme activity | inhibitor | – | 10 µM | remaining activity | 98.4%
CC1=C(C#N)C(c2ccc3c(c2)c(NC(=O)c2ccccc2C)nn3C)C(C#N)=C(C)N1 | cell-free assay | – | competition with immobilised ligand | 1 µM | remaining binding | 74%
c1ccc(CNc2nc(N3CCOc4ccccc43)nc3c2CCCC3)cc1 | target engagement in cells | inhibitor | chemoproteomics | 20 mM | inhibition | -10.3%
CC(C)(O)[C@H]1CC[C@H](Nc2ccc3ncc(-c4cccc(C(F)(F)F)c4)n3n2)CC1 | enzyme activity | inhibitor | – | 1 µM | remaining activity | 107%
CCCCNc1ncc2c(-c3ccc(F)cc3)nn(C[C@H]3CC[C@H](N)CC3)c2n1 | target engagement in cells | inhibitor | chemoproteomics | 20 mM | inhibition | 16%
Cc1nc(C2CCN(C(=O)c3ccc(OC(F)(F)F)cc3N)CC2)c2ncc(N3CCN(C)CC3)cc2n1 | cell-free assay | – | competition with immobilised ligand | 1 µM | remaining binding | 100%
CS(=O)(=O)CCNCc1ccc(-c2ccc3ncnc(Nc4ccc(OCc5cccc(F)c5)c(Cl)c4)c3c2)o1 | cell-free assay | – | – | 0.5 µM | remaining signal | 89%
COc1cc(Nc2cnc(C#N)c(O[C@H](C)CN(C)C)n2)ncc1-c1cnn(C)c1 | enzyme activity | inhibitor | radiometric | 10 µM | remaining activity | 53%
Cc1ccc(Nc2nccc(N(C)c3ccc4c(C)n(C)nc4c3)n2)cc1S(N)(=O)=O | enzyme activity | inhibitor | – | 0.3 µM | inhibition | -8%
C[C@@]1(Cc2ccc(C#N)cc2)C(=O)N(c2cc(Cl)cc(Cl)c2)c2ncc(C(=O)NC3(c4nc(C5CCC5)no4)CC3)n21 | cell-free assay | – | competition with immobilised ligand | 1 µM | remaining binding | 96%
